Measurements taken from publication PMC11349029 (Science translational medicine, 2016).
Residues, ends and D or L forms follow the SMILES beside them. No end group written: not given here. *: point of attachment. Cbz = O=C(OCc1ccccc1)*

Key:
AR55Q (polyQ-AR) [1] = assay: Western blotting of upper AR isoform in HEK293T cells; assay type: cell-based, human; settings: for accumulation of the upper AR isoform (p21Cip1 experiments) / effect on upper AR isoform upon overexpression of wtCDK2: HEK293T AR55Q; for accumulation of the upper AR isoform (p21Cip1 experiments): 5 or 100 nM OA, 10 μM forskolin, 100 nM PACAP, 24 hours; for effect on upper AR isoform upon overexpression of wtCDK2: 10 μM forskolin or 100 nM PACAP; for mobility of S96A and S96D phosphomutants: HEK293T, AR55Q-S96A, AR55Q-S96D, 100 nM PACAP (5 hours), SDS-PAGE, n = 4
AR = settings: cited from earlier work
AR55Q (polyQ-AR) [2] = assay: PolyQ-AR accumulation and turnover in HEK293T cells; assay type: cell-based, human
How it was run: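 AR55Q was expressed in HEK293T cells (DMEM, 10% heat-inactivated FBS, 2 mM L-glutamine, 37°C, 5% CO2) by polyethylenimine transfection the day after plating. For turnover, cells got cycloheximide 10 μg/ml plus 10 μM forskolin; separately, empty vector or wtPKA plus 10 μM MG132 for 5 h. AR was immunoblotted after 7% SDS-PAGE against a β-tubulin loading control.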

p21^Cip1 = assay: p21Cip1 expression in cells; assay type: cell-based; settings: fig. S13, A to D
CDK2/p21^Cip1 = assay: Binding of CDK2 to p21Cip1 in SBMA cells; assay type: cell-based; settings: fig. S13E
AR100Q (polyQ-AR) [3] = assay: Western blotting of upper AR isoform in MN-1 cells; assay type: cell-based, mouse motor neuron–derived MN-1 cells; settings: 10 μM forskolin (5 hours); n = 3
AR100Q (polyQ-AR) [4] = assay: Western blotting of upper AR isoform in primary cortical neurons; assay type: cell-based, rat primary cortical neurons; settings: 10 μM forskolin (5 hours); n = 4
How it was run: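 Cortical neurons came from embryonic day 18 Sprague-Dawley rats, dissociated with papain/DNase/cysteine and plated at 40,000 cells/cm² on poly-L-lysine in Neurobasal/B-27/GlutaMAX. At 6–7 DIV they were transduced with lentivirus (MOI 10) expressing AR24Q or AR100Q plus EGFP. Neurons were treated with 10 μM forskolin for 5 h, and AR upper and lower isoforms were immunoblotted with loading controls; n = 4.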

SBMA MN-1 cells [5] = assay: Caspase 3 assay in MN-1 cells; assay type: cell-based, mouse; settings: SBMA MN-1 cells (AR65Q), 48 hours
[6] = system: AR55Q phosphorylated at Ser^96; assay: Western blotting of Ser96-phosphorylated AR in HEK293T cells; assay type: cell-based, human; settings: 10 μM forskolin or 100 nM PACAP, 5 hours, n = 5 to 10
How it was run: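 HEK293T cells expressing AR55Q or AR55Q-S96A were treated with 10 μM forskolin or 100 nM PACAP for 5 hours. Lysates were run on 7% SDS-PAGE and blotted to nitrocellulose. Blots were probed with antibodies to Ser96-phosphorylated and total AR and detected by chemiluminescence or infrared imaging. n = 9 to 10 and 5 independent experiments.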

polyQ-AR [7] = assay: PolyQ-AR aggregation in HEK293T cells; assay type: cell-based, human; settings: high–molecular weight species in stacking gel, SDS-PAGE; fig. S18
AR112Q (polyQ-AR) = assay: PolyQ-AR aggregation in PC12 cells; assay type: cell-based, rat PC12 cells; settings: doxycycline 10 μg/ml, 10 nM DHT, 10 μM forskolin, 24 hours, n = 3
polyQ-AR [8] = assay: Atomic force microscopy of polyQ-AR oligomers; assay type: cell-based; settings: Sf9 insect cells; 10 nM DHT and 10 μM forskolin, 24 hours; n = 15 to 25
healthy male subjects = settings: cited from earlier work
[9] = system: animal models of AD, PD and HD; settings: cited from earlier work
AC/PKA pathway = settings: cited from earlier work
PAC1 receptor = settings: cited from earlier work
[10] = system: cAMP (EPAC biosensor), SBMA MN-1 cells; assay: BRET cAMP biosensor assay in MN-1 cells; assay type: cell-based, mouse; settings: SBMA MN-1 cells (AR65Q); different concentrations of PACAP, 20 min; n = 4
How it was run: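 MN-1 cells were transfected with an EPAC cAMP BRET biosensor (Renilla luciferase N-terminal, YFP C-terminal) 24 h after seeding. After another 24 h they were replated at 80,000 cells/well in phenol red–free MEM with 2% FBS, 10 mM Hepes and 2 mM glutamine, with or without 10 nM DHT for 24 h. Wells were read in PBS (Ca/Mg, 0.003% ascorbic acid) with 5 μM coelenterazine h for about 20 min after agonist; cAMP binding lowers the signal.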

SBMA MN-1 cells [11] = assay: Trypan blue assay in MN-1 cells; assay type: cell-based, mouse; settings: MN-1 cells expressing AR100Q, 100 nM PACAP, 96 hours, n = 8
How it was run: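 MN-1 cells stably expressing AR100Q were grown in DMEM with 10% FBS, 2 mM L-glutamine and gentamicin 0.05 mg/ml at 37°C, 5% CO2. Cells were given DHT plus vehicle or 100 nM PACAP for 96 hours.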

cAMP = cAMP levels in vivo; parameters: species or system mouse; settings: fig. S21; intranasal
[12] = cited from earlier work
[13] = cited from earlier work; remark: listed apart in the source

For `C[C@]12CCC(=O)C[C@@H]1CC[C@@H]1[C@@H]2CC[C@]2(C)[C@@H](O)CC[C@@H]12` [DHT, dihydrotestosterone], the “accumulation of the upper AR isoform, increase” value (AR55Q (polyQ-AR) [1]) is given as “about 1.2 fold” and the AR stabilization (AR) is given as “stabilizes”.
With `CC(C)C[C@@H](C=O)NC(=O)[C@H](CC(C)C)NC(=O)[C@H](CC(C)C)NC(=O)OCc1ccccc1` [MG132] (Cbz-Leu-Leu-Leu-aldehyde) the “effect of PKA and OA on polyQ-AR” value (AR55Q (polyQ-AR) [2]; HEK293T AR55Q, 10 μM MG132 (5 hours), n = 3) was “abolished”.
For `C=C1[C@@H](O)[C@@H]2O[C@]3(CC[C@H](/C=C/[C@@H](C)[C@@H]4CC(C)=C[C@@]5(O[C@H](C[C@@](C)(O)C(=O)O)CC[C@H]5O)O4)O3)CC[C@H]2O[C@@H]1[C@@H](O)C[C@H](C)[C@H]1O[C@@]2(CCCCO2)CC[C@H]1C` [Okadaic acid], the “accumulation of the upper AR isoform (p21Cip1 experiments)” value (AR55Q (polyQ-AR) [1]; n = 3) was “decreased accumulation”, the “expression of p21Cip1” value (p21^Cip1) was “induced the expression” and the “binding of CDK2 to p21Cip1” value (CDK2/p21^Cip1) was “increased the binding”.
For `CC[C@H](CO)Nc1nc(NCc2ccccc2)c2ncn(C(C)C)c2n1` [Roscovitine, roscovitine], the “accumulation of the upper isoform of polyQ-AR, phosphatase/kinase inhibitors” value (AR55Q (polyQ-AR) [1]; HEK293T expressing AR55Q, fig. S5, S6) was “specifically decreased the accumulation”.
For `C=C[C@@]1(C)CC(=O)[C@]2(O)[C@@]3(C)[C@@H](O)CCC(C)(C)[C@@H]3[C@H](O)[C@H](OC(C)=O)[C@@]2(C)O1` [forskolin], the “accumulation of the upper AR isoform (p21Cip1 experiments)” value (AR55Q (polyQ-AR) [1]; n = 3) was “decreased accumulation”, the “effect on upper AR isoform upon overexpression of wtCDK2” value (AR55Q (polyQ-AR) [1]; 5 hours, n = 3) was “blocked” and the “accumulation of the upper isoform of polyQ-AR” value (AR55Q (polyQ-AR) [1]; HEK293T expressing AR55Q, 10 nM DHT and 10 μM forskolin, 5 hours, n = 3) was “decreased the accumulation”. For the same compound, the “mobility of S96A and S96D phosphomutants” value (AR55Q (polyQ-AR) [1]) was “not affected”, the “upper-isoform accumulation of polyQ-AR, MN-1 cells” value (AR100Q (polyQ-AR) [3]) was “decreased” and the “upper-isoform accumulation of polyQ-AR, primary rat cortical neurons” value (AR100Q (polyQ-AR) [4]) was “decreased”. The “caspase 3 activity, forskolin” value (SBMA MN-1 cells [5]; 10 μM forskolin, n = 6 to 9) was “significant decrease”, the “amount of polyQ-AR phosphorylated at Ser96” value [6] was “significantly reduced” and the “expression of p21Cip1” value (p21^Cip1) was “induced the expression”. The “binding of CDK2 to p21Cip1” value (CDK2/p21^Cip1) was “increased the binding”, the “polyQ-AR aggregation, HEK293T cells” value (polyQ-AR [7]) was “reduced” and the “polyQ-AR aggregation, PC12 cells” value (AR112Q (polyQ-AR)) was “reduced”. For the same compound, the “shift from annular to fibrillar oligomers caused by polyQ expansion” value (polyQ-AR [8]) was “reversed”, the “reduction of polyQ-AR accumulation” value (AR55Q (polyQ-AR) [2]; HEK293T AR55Q, 10 μM forskolin, cycloheximide 10 μg/ml, n = 5) was 80% and the AR transcript levels (AR55Q (polyQ-AR) [2]; fig. S19C) was “without altering”.
In the case of “PACAP38: main PACAP peptide in mammals (137061-48-4, Calbiochem)”, the “tolerability, intranasal administration” value (healthy male subjects) is listed as “well tolerated”, the neuroprotective effects [9] is listed as “strong neuroprotective effects” and the “stimulation of cAMP production” value (AC/PKA pathway; general statement in discussion, no reference given) is listed as “stimulate cAMP production”.
For “acetyl–[Ala^15, Ala^20]PACAP1–38–propylamide [Peptide 6]”, the PAC1 receptor agonism (PAC1 receptor) is given as “superagonist”.
For “pituitary adenylyl cyclase activating polypeptide [PACAP]”, the “accumulation of the upper AR isoform (p21Cip1 experiments)” value (AR55Q (polyQ-AR) [1]; n = 3) was “decreased accumulation”, the “effect on upper AR isoform upon overexpression of wtCDK2” value (AR55Q (polyQ-AR) [1]; 5 hours, n = 3) was “blocked” and the “reduction of the accumulation of the upper isoform of polyQ-AR” value (AR55Q (polyQ-AR) [1]; HEK293T expressing AR55Q, 10 nM DHT and 100 nM PACAP, 5 hours, n = 9) was 35%. For the same compound, the “mobility of S96A and S96D phosphomutants” value (AR55Q (polyQ-AR) [1]) was “not affected”, the “caspase 3 activity, PACAP” value (SBMA MN-1 cells [5]; 100 nM PACAP, n = 3, through activation of PKA) was “significantly reduced” and the “dose dependence of cAMP release” value [10] was “dose-dependent”. The cell death (SBMA MN-1 cells [11]) was “significantly reduced”, the “amount of polyQ-AR phosphorylated at Ser96” value [6] was “significantly reduced” and the “expression of p21Cip1” value (p21^Cip1) was “induced the expression”. The “binding of CDK2 to p21Cip1” value (CDK2/p21^Cip1) was “increased the binding”, the “polyQ-AR aggregation, HEK293T cells” value (polyQ-AR [7]) was “reduced” and the “polyQ-AR aggregation, PC12 cells” value (AR112Q (polyQ-AR)) was “reduced”. The “cAMP production in vivo, PACAP” value (cAMP) was “induces cAMP production in vivo”, the “degradation in the blood” value [12] was “rapidly degraded in the blood” and the metabolic stability [12] was “poor metabolic stability”. The “penetration into target tissues” value [13] was “scarce penetration into target tissues” and the “activation of AC” value (AC/PKA pathway) was “potent activator”.
In the case of “vasoactive intestinal peptide (HSDAVFTDNYTRLRKQMAVKKYLNSILN; ends and bridges not checked; UniProt P01282 125-152, looked up) [VIP]”, the “accumulation of the upper isoform of polyQ-AR, VIP” value (AR55Q (polyQ-AR) [1]; fig. S3) is listed as “does not modify” and the “activation of AC” value (AC/PKA pathway) is listed as “reduced ability to activate AC”.
